Tb MetRS inh: Trypanosoma brucei MetRS inhibition | purified T. brucei MetRS, ATP depletion, Kinase-Glo luminescence | inhibition, % at 11.9 µM | actives 0.4% (n = 360,000) | AID 624268;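 active = inhibition above a per-plate cutoff of the control wells' mean inhibition plus 3 SD, cut at about 5.5% in these data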;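 note: 0% = DMSO wells median and 100% = median of wells with control inhibitor compound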
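Material – parasite MetRS enzyme · Medium – HEPES-MgCl2-KCl buffer plus DTT, spermine, BSA, pyrophosphatase · Reagent – ATP, methionine and E. coli bulk tRNA substrates · Times – 15 min enzyme-compound preincubation, 2 h reaction, 10 min detection, 25 °C · Measured by – luminescence of leftover ATP · Evaluation – percent inhibition relative to median high and low control wells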
MC4R ag barr: agonists of human melanocortin 4 receptor (MC4R) beta-arrestin; U2OS MC4R beta-arrestin complementation, luminescence; percent of melanotan II response, DMSO zero; activation, % at 8.9 µM; actives 0.98% (n = 360,000); AID 540308;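 active = activation above a per-plate cutoff, the mean activation of sample wells on that plate plus 3 SD, cut at about 8% in these data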
MC4R antagonist: antagonists of human melanocortin 4 receptor (MC4R) | MC4R-expressing cells, MTII-stimulated cAMP, LANCE TR-FRET | actives 0.48% (n = 360,000) | inhibition, % at 6.5 µM | AID 540295 | P32245;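 active = inhibition above its plate's cutoff, the mean of tested wells on that plate plus 3 SD, cut at about 29% in these data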;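 note: 0% = Melanotan II alone and 100% = Melanotan II plus saturating MCL0020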
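Assay system: U2OS-MC4R stable cell line; Also added: Melanotan II; Technique: Eu-cAMP/anti-cAMP TR-FRET, emission 671 nm; Times: 30-min compound, 1-h challenge, 1-h detection, room temperature.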
ABCB6 inh 2: inhibitors of human ABC transporter ABCB6; Q9NP58; K562-ABCB6 porphyrin accumulation, flow cytometry, 1 h; active compounds read low; fluorescence ratio to DMSO, % at 10 µM; actives 0.19% (n = 360,000);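 active = fluorescence ratio to DMSO below 75%, the collection mean minus 3 SD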;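 note: signal is porphyrin accumulated inside mitochondria; 100% equals median channel fluorescence of DMSO control wells; lower ratio means ABCB6 inhibition with less porphyrin fluorescence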
Target sequence (Q9NP58 whole entry, looked up): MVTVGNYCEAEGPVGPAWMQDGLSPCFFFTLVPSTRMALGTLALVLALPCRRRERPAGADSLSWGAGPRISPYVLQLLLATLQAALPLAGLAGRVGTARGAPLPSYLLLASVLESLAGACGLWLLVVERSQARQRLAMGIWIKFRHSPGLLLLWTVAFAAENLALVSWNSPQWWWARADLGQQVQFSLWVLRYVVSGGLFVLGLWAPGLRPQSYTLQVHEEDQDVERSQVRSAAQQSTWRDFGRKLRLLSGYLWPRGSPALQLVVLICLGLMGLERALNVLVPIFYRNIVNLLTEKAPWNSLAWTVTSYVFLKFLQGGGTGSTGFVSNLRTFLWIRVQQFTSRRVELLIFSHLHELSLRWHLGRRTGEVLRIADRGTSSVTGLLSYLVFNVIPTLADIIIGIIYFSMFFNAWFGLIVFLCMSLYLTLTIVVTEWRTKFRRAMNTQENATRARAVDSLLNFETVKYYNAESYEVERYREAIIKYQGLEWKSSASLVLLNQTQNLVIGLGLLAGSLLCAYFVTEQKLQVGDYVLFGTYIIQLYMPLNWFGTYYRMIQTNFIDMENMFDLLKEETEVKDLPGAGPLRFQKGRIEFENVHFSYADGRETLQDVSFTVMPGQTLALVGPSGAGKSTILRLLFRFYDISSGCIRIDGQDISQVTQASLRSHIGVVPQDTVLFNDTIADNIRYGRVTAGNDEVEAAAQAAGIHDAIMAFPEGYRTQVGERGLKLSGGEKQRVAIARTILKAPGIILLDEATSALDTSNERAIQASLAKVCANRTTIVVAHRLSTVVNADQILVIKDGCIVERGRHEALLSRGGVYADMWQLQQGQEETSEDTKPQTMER
iPSC survival up: enhancers of human iPSC single-cell survival; hiPSC single-cell survival, ATPlite luminescence; 100% = ROCK inhibitor wells, 0% = DMSO; survival enhancement, % at 20 µM; actives 0.044% (n = 360,000); AID 602274; in the data active = survival enhancement above about 18%;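 note: cells exposed to compounds for 16 hours before the ATP read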
Granule exo inh: lytic granule exocytosis inhibition; TALL-104 LAMP-1 surface exposure, flow cytometry; cells stimulated with thapsigargin and PMA; inhibition, % at 10 µM; actives 0.66% (n = 360,000); AID 651702;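 active = inhibition above about 55%, limit read from the data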
U2OS cAMP counter: counter-screen for MC4R antagonists: nonselective cAMP signaling inhibitors | shares compounds with MC4R antagonist | parental U2OS, forskolin cAMP, LANCE TR-FRET | inhibition, % at 6.5 µM | actives 26% (n = 1,600) | AID 602193;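 active = mean inhibition over triplicates above the low-control well mean plus 3 SD, set per campaign, cut at about 13% in these data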;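 note: signal is single emission at 671 nm which falls as cellular cAMP rises; 0% = forskolin-stimulated wells and 100% = buffer without forskolin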
MC4R antag conf: human MC4R cAMP antagonism confirmation | shares compounds with MC4R antagonist | MC4R-expressing cells, MTII-stimulated cAMP, TR-FRET | inhibition, % at 6.5 µM | actives 27% (n = 1,600) | AID 602195; in the data active = inhibition above about 29%;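 note: 0% = agonist stimulated wells alone and 100% = agonist stimulated wells plus saturating reference antagonist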
MC4R barr conf: human MC4R beta-arrestin agonism confirmation; shares compounds with MC4R ag barr; U2OS MC4R beta-arrestin recruitment, luminescence; scaled DMSO 0%, Melanotan II 100%; activation, % at 8.9 µM; actives 31% (n = 2,400); AID 602192;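 active = mean activation across replicates above the hit cutoff set in the earlier primary screen, cut at about 8% in these data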
MOR DOR agonist: OPRM1-OPRD1 heterodimer agonism counter-screen | shares compounds with MC4R ag barr | activation, % at 9.2 µM | U2OS PathHunter beta-arrestin, beta-gal luminescence; percent of deltorphin B response, DMSO zero | actives 5.8% (n = 2,400);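 active = mean activation across replicates exceeds the hit threshold derived in the earlier primary screen, cut at about 18% in these data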;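 note: 100% = deltorphin B at 0.9 µM final and 0% = DMSO alone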
K562 vector FC: effect in K562 cells lacking ABCB6, counter-screen; shares compounds with ABCB6 inh 2; K562 empty-vector cells, flow cytometry fluorescence, 1 h; percent response (fluorescence), % at 100 µM; 25 tested, under 10 active;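 active = compounds whose half-maximal effective concentration is below 100 µM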
An asterisk follows results filed as active; / = not tested or not shown; ! = not active in a repeat. A selection: hits, their analogues and other compounds. The true share with any hit is near 2.6%.

SMILES	Tb MetRS inh	MC4R ag barr	MC4R antagonist	ABCB6 inh 2	iPSC survival up	Granule exo inh	U2OS cAMP counter	MC4R antag conf	others
Cc1c(Br)c(C(F)(F)F)nn1CC(=O)N(C)C1CCCCC1	0	-2	18	94	0	-3	/	/
CCOc1ccccc1N1CCN(CC(=O)NCCc2ccc(S(N)(=O)=O)cc2)CC1	0	1	10	108	0	-3	/	/
COc1cccc(C(=O)C(C#N)=C(SC)SC)c1	0	24*	42*	99	-1	70*	10	23	MC4R barr conf=14*;MOR DOR agonist=19*
CCC(CC)C(=O)N(C)c1c(C)nc2c(OCc3cccc(OC)c3)cccn12	0	-1	5	95	3	-8	/	/
Cc1cc(O)c(C(C)C)cc1C1(c2cc(C(C)C)c(O)cc2C)OC(=O)c2ccccc21	0	19*	31*	102	0	88*	6	29*	MC4R barr conf=8.6*;MOR DOR agonist=9
Cc1ccc(OCC(=O)NC(=S)Nc2ccc3c4c(cccc24)CC3)cc1	2	13*	39*	96	1	-3	7	14	MC4R barr conf=12*;MOR DOR agonist=3
CCc1nnc(NC(=O)c2nc(S(=O)(=O)Cc3ccc(C)cc3)ncc2Cl)s1	0	-6	31*	101	0	11	23*	39*	K562 vector FC=229
O=C1c2cc([N+](=O)[O-])ccc2-c2cc(Br)c(N=C(NO)C(F)(F)F)cc21	0	14*	35*	109	2	8	-3	-4	MC4R barr conf=13*;MOR DOR agonist=6
COc1ccc2c(c1)OC[C@H]1[C@H]2N2C(=O)c3cc(OC)c(OC)cc3NC(=O)[C@@]2(C)[C@H]1c1ccccc1	0	0	15	93	0	-2	/	/
C=CCn1c(COc2ccccc2F)nnc1SCC(=O)Nc1cc2oc3ccccc3c2cc1OC	0	1	11	96	6	-2	/	/
O=C(Nc1ccc(-c2nc3ccccc3o2)cc1)c1ccc2c(c1)OCO2	-1	20*	30*	95	0	-1	1	-8	MC4R barr conf=12*;MOR DOR agonist=7
CCOc1ccc2nc(NC(=O)CSc3nc(-c4ccccc4)c(C#N)c(=O)[nH]3)sc2c1	0	0	31*	106	1	-6	8	18
O=C(COC(=O)C1CCN(c2ccc(C(F)(F)F)cn2)CC1)Nc1ncc(Cl)cc1Cl	0	-2	2	85	6	-2	/	/
O=Nc1c(-c2c(O)[nH]c3cc(Br)ccc23)[nH]c2ccccc12	0	14*	62*	183	-4	27	5	56*	MC4R barr conf=0;MOR DOR agonist=3
Oc1cccc(C(=S)N2CCC(Cc3ccccc3)CC2)c1	0	10*	0	96	0	-4	/	/	MC4R barr conf=6;MOR DOR agonist=11
Cc1cccc(OC(=O)c2sc(Cl)nc2C)c1	-2	-2	32*	99	-1	-5	14*	32*
CCCCNc1c(-c2cccc(-c3cc(C(C)=O)cs3)c2)nc2ccc(C)cn12	0	19*	50*	90	-3	-8	9	19	MC4R barr conf=24*;MOR DOR agonist=7
Cc1cccc2cc(CN(CCN(C)C)C(=S)Nc3ccccc3)c(=O)[nH]c12	0	1	1	104	1	5	/	/
COC(=O)C(Cc1ccccc1)NC(=O)CC(C)CC(=O)Nc1ccc(OC)cc1OC (stereo unspecified)	0	0	35*	100	0	0	9	9
OC(c1cccc(Cl)c1)c1ncc(-c2ccc(Oc3ccccc3)cc2)[nH]1 (stereo unspecified)	0	2	2	102	-3	36	/	/
COc1ccc([N+](=O)[O-])c(S(=O)(=O)c2ccccc2)n1	1	-4	29*	109	0	27	29*	25
COc1cc(NC(=O)c2csc(-c3ccncc3)n2)cc(C(=O)Nc2cccc(C(F)(F)F)c2)c1	-1	2	39*!	96	-1	0	0	4
CCOC(=O)c1ccc(NC(=O)Cn2nnc3ccccc32)cc1	-1	-1	10	95	-2	-1	/	/
CC(C)OC(=O)c1ccc(N2CCN(c3ccccc3F)CC2)nc1	-1	1	-11	95	1	2	/	/
Cc1cnc(NC(=O)Cc2ccccc2Cl)s1	-1	0	30*	104	0	-14	-1	-6
SMILES	Tb MetRS inh	MC4R ag barr	MC4R antagonist	ABCB6 inh 2	iPSC survival up	Granule exo inh	U2OS cAMP counter	MC4R antag conf	others
Cc1cc(C)cc(-n2c(SCC(=O)Nc3cccc(S(=O)(=O)NC4=NCCCCC4)c3)nc3ccccc3c2=O)c1	0	2	29*	102	-2	5	2	4
O=[N+]([O-])c1ccc(Cl)cc1CNc1ccc(F)c(F)c1	-1	-1	-5	98	2	-2	/	/
O=C(Nc1ccc(OC(F)F)c(Cl)c1)c1cccc(OC(F)F)c1	1	2	5	97	-1	-1	/	/
C/C(=N\NC(=O)c1cc(C)oc1C)c1ccc(N2CCOCC2)cc1	0	1	3	98	0	-2	/	/
NS(=O)(=O)c1ccc(CCNC(=O)c2ccc(Cl)nc2)cc1	0	0	8	98	0	-10	/	/
Cc1nnc(NC(=O)c2nc(S(=O)(=O)Cc3ccccc3C)ncc2Cl)s1	0	2	22	108	0	2	/	/	K562 vector FC=237
CN(C(=O)CSc1nc(N)cc(N)n1)C1CCS(=O)(=O)C1 (stereo unspecified)	0	-2	6	94	0	0	/	/
CCCc1cc(C(=O)Nc2cnn(Cc3ccc(F)cc3)c2)no1	0	-1	18	95	0	0	/	/

Screening results as filed in PubChem.
